# Measurements: article PMC4080709 (Science translational medicine, 2014)
# Experiments:
# [1] = test system: MeV isolates; assay: in vitro efficacy testing against a panel of MeV isolates; format: cell-based, measles virus
# Procedure, shortened: (§1)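 Virus yield reduction: cell-associated progeny titred by TCID₅₀. MeV is handled on Vero-hSLAM cells and CDV on Vero-cSLAM cells. Compound in DMSO. EC₅₀ from four-parameter variable-slope non-linear regression, with 95% asymmetric confidence intervals, from at least three independent experiments per virus. SI = CC₅₀/EC₅₀. MeV panel covers seven endemic genotypes; CDV strains are recombinant 5804PeH and Snyder Hill.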
# [2] = test system: CDV-5804PeH and Snyder Hill isolate; assay: in vitro efficacy testing against pathogenic CDV strains; format: cell-based, canine distemper virus; details: recombinant CDV-5804PeH and neuroadapted Snyder Hill isolate
# Procedure, shortened: as §1
# [3] = test system: established human and animal cell lines and primary human PBMCs; assay: CytoTox96 non-radioactive cytotoxicity assay; format: cell-based
# Procedure, shortened: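 CytoTox96 non-radioactive cytotoxicity assay; highest concentration tested 75 µM. Signal normalised to vehicle controls as %-toxicity = 100-((specific_490nm)/([…])*100). CC₅₀ derived from the mean of four replicates. Compound dissolved in DMSO. Cell lines kept at 37°C, 5% CO₂ in DMEM with 7.5% FBS.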
# [4] = single-dose oral PK study in ferrets; format: in vivo; details: ferret, single-dose p.o. 50 mg/kg
# Procedure, shortened: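 Ferrets given a single oral dose of 50 mg/kg in PEG-200/0.5% methylcellulose (10/90) at time zero, with blood sampled at set time points afterwards. Plasma prepared from heparinised blood. Drug quantified by internal-standard, reversed-phase isocratic HPLC with positive-ion electrospray LC/MS/MS. PK parameters estimated by modelling software.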
# [5] = serum protein binding; format: in vitro ADME
# [6] = shelf-stability at ambient temperature; format: physicochemical
# [7] = target: MeV polymerase complex (Measles virus, UniProt P12576); assay: minigenome luciferase replicon reporter assay, MeV; format: cell-based; details: 10 µM highest
# MeV polymerase complex, sequence (P12576 whole entry): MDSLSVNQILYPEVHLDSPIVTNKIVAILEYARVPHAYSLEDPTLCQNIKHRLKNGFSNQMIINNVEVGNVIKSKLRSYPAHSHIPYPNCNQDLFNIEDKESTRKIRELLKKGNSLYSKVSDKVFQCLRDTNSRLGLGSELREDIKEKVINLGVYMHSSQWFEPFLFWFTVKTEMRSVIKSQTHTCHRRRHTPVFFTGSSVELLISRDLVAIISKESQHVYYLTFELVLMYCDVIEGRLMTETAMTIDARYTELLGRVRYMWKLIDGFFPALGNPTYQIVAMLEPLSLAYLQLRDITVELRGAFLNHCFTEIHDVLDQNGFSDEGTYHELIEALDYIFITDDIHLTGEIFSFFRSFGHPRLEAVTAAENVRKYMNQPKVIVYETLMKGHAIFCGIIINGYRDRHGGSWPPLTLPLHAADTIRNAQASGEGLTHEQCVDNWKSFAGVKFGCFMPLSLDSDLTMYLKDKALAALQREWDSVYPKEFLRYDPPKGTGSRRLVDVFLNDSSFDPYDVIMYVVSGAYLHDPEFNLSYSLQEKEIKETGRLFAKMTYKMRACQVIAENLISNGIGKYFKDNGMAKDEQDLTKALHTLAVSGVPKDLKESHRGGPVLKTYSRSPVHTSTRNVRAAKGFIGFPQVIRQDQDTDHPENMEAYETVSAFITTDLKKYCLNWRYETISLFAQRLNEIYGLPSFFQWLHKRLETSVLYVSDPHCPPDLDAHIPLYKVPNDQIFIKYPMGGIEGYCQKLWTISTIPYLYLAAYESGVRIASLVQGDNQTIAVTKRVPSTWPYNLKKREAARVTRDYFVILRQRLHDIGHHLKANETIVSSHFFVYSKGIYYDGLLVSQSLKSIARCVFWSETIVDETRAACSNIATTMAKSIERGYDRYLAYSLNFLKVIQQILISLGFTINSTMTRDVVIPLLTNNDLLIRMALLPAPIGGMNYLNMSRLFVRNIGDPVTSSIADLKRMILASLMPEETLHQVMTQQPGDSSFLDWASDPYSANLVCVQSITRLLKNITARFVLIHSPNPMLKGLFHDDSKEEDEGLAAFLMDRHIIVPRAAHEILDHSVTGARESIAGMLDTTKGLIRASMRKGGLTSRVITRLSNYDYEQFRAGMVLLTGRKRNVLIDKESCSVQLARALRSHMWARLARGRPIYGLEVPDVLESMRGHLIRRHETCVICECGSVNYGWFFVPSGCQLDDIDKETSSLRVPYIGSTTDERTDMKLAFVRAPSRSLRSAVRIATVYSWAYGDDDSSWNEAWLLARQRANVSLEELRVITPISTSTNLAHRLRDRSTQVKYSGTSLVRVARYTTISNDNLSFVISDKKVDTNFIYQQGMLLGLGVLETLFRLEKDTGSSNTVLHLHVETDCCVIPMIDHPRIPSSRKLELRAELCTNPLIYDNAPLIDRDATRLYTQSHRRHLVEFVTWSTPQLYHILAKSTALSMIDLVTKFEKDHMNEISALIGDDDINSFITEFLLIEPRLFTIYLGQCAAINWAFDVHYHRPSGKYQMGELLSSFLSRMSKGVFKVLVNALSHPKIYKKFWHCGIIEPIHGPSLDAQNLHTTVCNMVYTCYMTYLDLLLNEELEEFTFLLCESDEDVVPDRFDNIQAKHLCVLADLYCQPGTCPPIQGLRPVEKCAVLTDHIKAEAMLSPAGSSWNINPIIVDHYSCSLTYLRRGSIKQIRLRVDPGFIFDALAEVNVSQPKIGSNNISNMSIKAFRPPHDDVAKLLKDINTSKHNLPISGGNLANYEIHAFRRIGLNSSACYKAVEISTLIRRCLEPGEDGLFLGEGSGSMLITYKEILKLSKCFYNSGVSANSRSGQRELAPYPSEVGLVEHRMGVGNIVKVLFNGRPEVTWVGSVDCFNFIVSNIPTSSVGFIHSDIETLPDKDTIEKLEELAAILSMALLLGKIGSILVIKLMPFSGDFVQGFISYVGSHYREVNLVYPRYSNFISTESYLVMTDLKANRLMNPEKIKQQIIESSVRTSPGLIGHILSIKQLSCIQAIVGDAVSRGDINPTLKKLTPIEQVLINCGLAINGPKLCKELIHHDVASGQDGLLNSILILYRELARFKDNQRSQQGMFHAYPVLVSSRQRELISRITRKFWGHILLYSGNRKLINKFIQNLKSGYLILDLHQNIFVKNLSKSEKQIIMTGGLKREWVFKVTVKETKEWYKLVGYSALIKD
# MeV polymerase complex, sequence (P03422 whole entry, further chain): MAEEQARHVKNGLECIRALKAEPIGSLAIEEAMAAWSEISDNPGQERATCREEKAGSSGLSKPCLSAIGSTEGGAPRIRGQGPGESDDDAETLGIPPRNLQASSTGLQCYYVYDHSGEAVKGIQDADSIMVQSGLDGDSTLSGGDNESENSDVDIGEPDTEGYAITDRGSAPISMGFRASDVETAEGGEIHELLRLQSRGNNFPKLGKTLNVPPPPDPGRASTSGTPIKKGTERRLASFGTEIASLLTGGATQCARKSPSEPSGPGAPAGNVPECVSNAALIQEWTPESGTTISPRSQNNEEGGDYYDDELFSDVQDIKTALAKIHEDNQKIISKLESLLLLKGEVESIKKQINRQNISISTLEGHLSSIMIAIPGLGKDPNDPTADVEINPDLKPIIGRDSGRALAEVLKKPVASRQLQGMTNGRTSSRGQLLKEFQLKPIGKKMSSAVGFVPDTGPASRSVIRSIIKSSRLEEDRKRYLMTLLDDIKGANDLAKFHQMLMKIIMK
# [8] = target: CDV polymerase complex (Canine distemper virus, UniProt P24658); assay: minigenome luciferase replicon reporter assay, CDV; format: cell-based; details: 10 µM highest
# [9] = target: RSV polymerase complex (Human respiratory syncytial virus A, UniProt P28887); assay: minigenome luciferase replicon reporter assay, RSV; format: cell-based; details: 10 µM highest
# RSV polymerase complex, sequence (P28887 whole entry, one chain of several): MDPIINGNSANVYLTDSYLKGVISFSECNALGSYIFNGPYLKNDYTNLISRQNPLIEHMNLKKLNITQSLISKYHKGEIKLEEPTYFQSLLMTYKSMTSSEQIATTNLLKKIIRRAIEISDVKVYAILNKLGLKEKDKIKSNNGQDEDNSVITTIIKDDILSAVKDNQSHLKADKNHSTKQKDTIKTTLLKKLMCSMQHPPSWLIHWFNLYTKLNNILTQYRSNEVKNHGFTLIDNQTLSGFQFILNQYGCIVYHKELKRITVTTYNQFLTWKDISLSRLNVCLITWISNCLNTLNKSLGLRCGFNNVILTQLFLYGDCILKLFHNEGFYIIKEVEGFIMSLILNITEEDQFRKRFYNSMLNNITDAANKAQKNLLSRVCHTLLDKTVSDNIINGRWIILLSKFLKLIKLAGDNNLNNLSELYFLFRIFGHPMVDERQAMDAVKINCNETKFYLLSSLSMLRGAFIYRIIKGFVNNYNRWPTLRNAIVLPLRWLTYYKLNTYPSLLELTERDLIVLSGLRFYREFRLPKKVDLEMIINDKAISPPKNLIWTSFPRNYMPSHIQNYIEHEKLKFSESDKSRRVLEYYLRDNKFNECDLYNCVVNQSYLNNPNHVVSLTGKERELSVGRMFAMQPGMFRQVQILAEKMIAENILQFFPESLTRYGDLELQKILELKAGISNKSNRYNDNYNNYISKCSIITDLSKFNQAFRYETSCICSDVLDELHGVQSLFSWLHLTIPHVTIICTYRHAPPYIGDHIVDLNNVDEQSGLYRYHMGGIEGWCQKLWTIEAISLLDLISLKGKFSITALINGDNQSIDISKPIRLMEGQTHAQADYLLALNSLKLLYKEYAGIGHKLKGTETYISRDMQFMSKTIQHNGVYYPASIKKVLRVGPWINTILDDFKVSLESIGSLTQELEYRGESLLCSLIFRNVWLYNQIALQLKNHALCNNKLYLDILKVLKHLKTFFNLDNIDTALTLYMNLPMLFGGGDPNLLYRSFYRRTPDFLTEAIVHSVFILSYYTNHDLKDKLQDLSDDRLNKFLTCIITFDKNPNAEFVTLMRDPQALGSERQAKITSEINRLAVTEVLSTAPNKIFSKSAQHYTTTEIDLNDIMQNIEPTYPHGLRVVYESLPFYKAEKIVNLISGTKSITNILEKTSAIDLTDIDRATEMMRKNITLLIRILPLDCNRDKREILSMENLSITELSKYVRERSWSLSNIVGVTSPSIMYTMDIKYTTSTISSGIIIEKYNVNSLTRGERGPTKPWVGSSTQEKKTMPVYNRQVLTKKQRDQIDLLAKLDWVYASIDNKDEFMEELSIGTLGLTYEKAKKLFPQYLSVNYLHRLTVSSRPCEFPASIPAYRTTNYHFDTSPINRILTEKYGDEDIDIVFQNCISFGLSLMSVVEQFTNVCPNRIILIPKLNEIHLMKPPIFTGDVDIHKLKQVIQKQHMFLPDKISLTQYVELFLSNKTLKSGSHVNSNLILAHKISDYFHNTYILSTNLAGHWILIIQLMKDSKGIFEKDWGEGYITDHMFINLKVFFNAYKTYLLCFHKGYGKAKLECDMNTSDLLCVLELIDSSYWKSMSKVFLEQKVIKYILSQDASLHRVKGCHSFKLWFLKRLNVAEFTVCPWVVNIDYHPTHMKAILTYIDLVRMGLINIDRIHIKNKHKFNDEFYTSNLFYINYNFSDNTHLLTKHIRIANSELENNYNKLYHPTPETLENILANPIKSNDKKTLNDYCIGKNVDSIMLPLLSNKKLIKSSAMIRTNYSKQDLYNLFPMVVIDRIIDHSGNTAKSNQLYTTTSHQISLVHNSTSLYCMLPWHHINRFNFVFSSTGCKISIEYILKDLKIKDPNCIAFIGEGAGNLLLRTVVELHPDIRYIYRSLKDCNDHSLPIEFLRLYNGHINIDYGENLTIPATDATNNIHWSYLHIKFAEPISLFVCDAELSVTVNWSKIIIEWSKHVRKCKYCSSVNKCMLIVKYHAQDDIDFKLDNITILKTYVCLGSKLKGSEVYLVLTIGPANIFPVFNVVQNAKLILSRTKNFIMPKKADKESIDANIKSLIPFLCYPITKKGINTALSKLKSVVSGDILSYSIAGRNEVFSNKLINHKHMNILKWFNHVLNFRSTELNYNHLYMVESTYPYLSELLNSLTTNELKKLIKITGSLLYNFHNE
# [10] = test system: CDV-5804PeH recombinants harboring L resistance mutations; assay: dose-response inhibition of resistant CDV-5804PeH recombinants; format: cell-based, canine distemper virus
# Procedure, shortened: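 Candidate L resistance mutations introduced singly into the CDV-5804PeH background by site-directed mutagenesis. Recombinants recovered, and mutations confirmed by RT-PCR and cDNA sequencing. Dose-response inhibition measured as cell-associated viral titres (TCID₅₀ on Vero-cSLAM cells), as mean ± SD of at least three independent experiments. Four-parameter variable-slope regression.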
# [11] = test system: CDV-5804PeH; assay: oral efficacy in ferrets infected intranasally with lethal CDV-5804PeH; format: in vivo, ferret
# Procedure, shortened: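 Male and female adult European ferrets without CDV immunity, infected intranasally with 1×10⁵ TCID₅₀ CDV-5804PeH per animal (~10 LD₅₀). Dosing by gastric gavage at 50 mg/kg b.i.d. in PEG200/0.5% methylcellulose (10/90). Post-exposure arm starts 3 days post-infection and runs 14 days; controls receive vehicle. Daily clinical observation. Blood and weights taken days 0, 3, 7, 10, 14, then weekly. Survival analysed by log-rank (Mantel-Cox) test.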
# [12] = rat model; cited from earlier work
# [13] = cited from earlier work
compound,measurement,setting,value
Cn1nc(C(F)(F)F)cc1C(=O)Nc1ccc(S(=O)(=O)N2CCCC[C@H]2CCN2CCOCC2)cc1 [ERDRP-0519],"selectivity indices (SI), CC50/EC50",[1]; against all MeV targets analyzed,> 200
same,antiviral potency,[1]; panel of MeV isolates representing clades currently endemic worldwide,nanomolar
same,potency reduction against CDV strains relative to MeV,[2],approximately 2 fold
same,cytotoxicity,[3],low cytotoxicity
same,peak plasma concentration,[4]; PEG-200/0.5% methylcellulose (10/90),"exceeded 1,500 ng/ml"
same,peak plasma concentration,[4]; converted from ng/ml,approximately 3.5 µM
same,serum protein binding,[5],< 95%
same,shelf-stability,[6],exceeded one year without loss of activity
same,inhibition of RdRp (replicon reporter) activity,[7],potently inhibited
same,inhibition of RdRp (replicon reporter) activity,[8],potently inhibited
same,inhibition of RdRp (replicon reporter) activity,[9],not blocked
same,increase in EC90 concentration versus standard CDV-5804PeH,[10]; CDV-5804PeH-LG835R,approximately 8 fold
same,increase in EC90 concentration versus standard CDV-5804PeH,[10]; CDV-5804PeH-LH589Y,approximately 8 fold
same,increase in EC90 concentration versus standard CDV-5804PeH,[10]; CDV-5804PeH-LH816L,approximately 8 fold
same,increase in EC90 concentration versus standard CDV-5804PeH,[10]; CDV-5804PeH-LN398D,approximately 2 fold
same,increase in EC90 concentration versus standard CDV-5804PeH,[10]; CDV-5804PeH-LT751I,> 20 fold
same,increase in EC90 concentration versus standard CDV-5804PeH,[10]; CDV-5804PeH-LT776A,> 20 fold
same,PBMC responsiveness (PHA-stimulated proliferation),[11]; PET group,only transiently impaired
same,clinical signs of disease,[11]; PET group,remained subclinical
same,humoral response (neutralizing antibodies),[11]; PET group,strong humoral response
same,signs of compound-induced toxicity,"[11]; PET group, 50 mg/kg p.o. b.i.d. for 14 days",not observed signs of compound-induced toxicity
same,prolongation of survival of treated ferrets,[11]; pre-exposure prophylaxis,up to 2 fold
same,animal survival,"[11]; prophylactic dosing, 50 mg/kg p.o. b.i.d. from 24 hours pre-infection",significantly prolonged animal survival
same,interferon induction levels in PBMCs,[11]; prophylactically treated animals,low interferon induction levels
same,clearance of infection,"[11]; therapeutically dosed animals, by day 28 pI",completely cleared the infection
same,oral availability,[12],39%
same,bidirectional membrane permeability,[13],high
